Assay results from different studies.
Each line is one published result; the experiments were not run side by side.
ABL1 phosphorylated: Tyrosine-protein kinase ABL1, phosphorylated (ABL1, Homo sapiens, UniProt P00519)

Structure (SMILES) | target | assay | setting | endpoint | value
C1=C/COCc2cc(ccc2OCCN2CCCC2)Nc2nccc(n2)-c2cccc(c2)COC/1 | ABL1 phosphorylated | binding | 0.1 µM | remaining binding | 27%
C[C@H]1CC[C@H](n2c3cnccc3c3cnc(Nc4ccc5c(n4)CCN(C(=O)CO)C5)nc32)CC1 | Tyrosine-protein kinase ABL1, phosphorylated (ABL1, Homo sapiens, UniProt P00519, E255K) | binding, competition with immobilised ligand | 1 µM | remaining binding | 77%
CO[C@@H]1[C@H](N(C)C(=O)c2ccccc2)C[C@H]2O[C@]1(C)n1c3ccccc3c3c4c(c5c6ccccc6n2c5c31)C(=O)NC4 | Tyrosine-protein kinase ABL1, non-phosphorylated (ABL1, Homo sapiens, UniProt P00519, Q252H) | enzyme activity, inhibitor | 1 µM | inhibition | 0%
CN1CCN(C(=O)c2ccc(NC(=O)Nc3ccc(N(C)c4ccnc(Nc5ccc(CS(C)(=O)=O)cc5)n4)cc3)cc2)CC1 | ABL1 phosphorylated | binding, competition with immobilised ligand | 1 µM | remaining binding | 30%
N#Cc1ccc(NC(=O)Nc2ccccc2)cc1 | Tyrosine-protein kinase ABL1, phosphorylated (ABL1, Homo sapiens, UniProt P00519, T315I) | cell-free assay, competition with immobilised ligand | 25 µM | remaining binding | 100%
Cc1ccc(NC(=O)c2ccnc(C(F)(F)F)c2)cc1-c1cc(OCCO)nc(N2CCOCC2)c1 | Tyrosine-protein kinase ABL1 (ABL1, Homo sapiens, UniProt P00519, F317L) | binding | 1 µM | remaining binding | 84%
CC#CC(=O)N1CCC[C@H]1c1nc(-c2ccc(C(=O)Nc3ccccn3)cc2)c2c(N)nccn12 | Tyrosine-protein kinase ABL1, phosphorylated (ABL1, Homo sapiens, UniProt P00519, Y253F) | enzyme activity, inhibitor | 1 µM | inhibition | 22%
COc1ccc2oc(-c3ccc4nc(N)oc4c3)c/c(=N\c3ccccc3NC(=O)CCN)c2c1 | Tyrosine-protein kinase ABL1 (ABL1, Homo sapiens, UniProt P00519) | binding | 1 µM | remaining binding | 102%
CCCCC(=O)Nc1ccc(-c2ccc3ncn(CCC)c(=O)c3c2)cn1 | Tyrosine-protein kinase ABL1, non-phosphorylated (ABL1, Homo sapiens, UniProt P00519) | binding, competition with immobilised ligand | 0.5 µM | remaining binding | 85%
C=CC(=O)N1CCC([C@@H]2CCNc3c(C(N)=O)c(-c4ccc(Oc5ccccc5)cc4)nn32)CC1 | Tyrosine-protein kinase ABL1, non-phosphorylated (ABL1, Homo sapiens, UniProt P00519, H396P) | enzyme activity, inhibitor | 1 µM | inhibition | 5%
